According to ChEMBL document CHEMBL1944511, “Bakuchiol derivatives as novel and potent cytotoxic agents: a report” (Eur J Med Chem, 2012):

Experiments:
Format in all cases: functional
[1] = test system: OVCAR-5; experiment: Growth inhibition of human OVCAR5 cells at 20 uM after 48 hrs by sulpharhodamine B assay; conditions: OVCAR-5, 48 h, read-out: GI
Method in brief: (§1)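 Cells grown at 37 °C, 5% CO2 in RPMI-1640/MEM with 10% FCS and penicillin/streptomycin, then seeded in 96-well plates and allowed to adhere overnight. Compound was added in DMSO (vehicle <0.2% in untreated controls) and incubated 48 h. Cells were fixed with ice-cold TCA, stained with 0.4% SRB in 1% acetic acid, and the dye solubilised in 10 mM Tris-base. OD read at 570 nm (reference 620 nm).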

[2] = test system: HeLa; experiment: Growth inhibition of human HeLa cells at 20 uM after 48 hrs by sulpharhodamine B assay; conditions: read-out: GI; method in brief: as §1
[3] = test system: HCT-15; experiment: Growth inhibition of human HCT15 cells at 20 uM after 48 hrs by sulpharhodamine B assay; conditions: HCT-15, 48 h, read-out: GI
Method in brief: (§2)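 This is the SRB protein-stain assay on adherent cells in RPMI-1640/MEM with 10% FCS. Each compound in DMSO (vehicle <0.2%) was applied at a single fixed concentration for 48 h. Cells were fixed with TCA and stained with SRB, and the dye was solubilised in Tris and read at 570/620 nm. Percent growth inhibition is relative to vehicle-treated controls, reported as mean ± SD of three experiments run in triplicate.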

[4] = test system: IMR-32; experiment: Growth inhibition of human IMR32 cells at 20 uM after 48 hrs by sulpharhodamine B assay; conditions: IMR-32, 48 h, read-out: GI; method in brief: as §2
[5] = test system: DU-145; experiment: Growth inhibition of human DU145 cells at 20 uM after 48 hrs by sulpharhodamine B assay; conditions: DU-145, 48 h, read-out: GI; method in brief: as §2
[6] = test system: PC-3; experiment: Growth inhibition of human PC3 cells at 20 uM after 48 hrs by sulpharhodamine B assay; conditions: PC-3, 48 h, read-out: GI; method in brief: as §2
[7] = test system: THP-1; experiment: Growth inhibition of human THP1 cells at 20 uM after 48 hrs by sulpharhodamine B assay; conditions: THP-1, 48 h, read-out: GI
Method in brief: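 Cells grown in RPMI-1640/MEM with 10% FCS, penicillin/streptomycin, 37 °C, 5% CO2. Seeded in 96-well plates, allowed to adhere overnight, then exposed 48 h to analogs in DMSO (vehicle <0.2% in controls). TCA-fixed, stained with 0.4% SRB in 1% acetic acid, dye solubilized in 10 mM Tris base, OD 570 nm (ref 620 nm). Mean ± SD of three experiments run in triplicate.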

[8] = test system: A549; experiment: Growth inhibition of human A549 cells at 20 uM after 48 hrs by sulpharhodamine B assay; conditions: A549, 48 h, read-out: GI; method in brief: as §2
[9] = test system: HEp-2; experiment: Growth inhibition of human Hep2 cells at 1 uM after 48 hrs by sulpharhodamine B assay; conditions: HEp-2, 48 h, read-out: GI; method in brief: as §2
[10] = test system: PC-3; experiment: Growth inhibition of human PC3 cells at 1 uM after 48 hrs by sulpharhodamine B assay; conditions: PC-3, 48 h, read-out: GI; method in brief: as §2
[11] = test system: A549; experiment: Growth inhibition of human A549 cells at 1 uM after 48 hrs by sulpharhodamine B assay; conditions: A549, 48 h, read-out: GI; method in brief: as §2
[12] = test system: MCF7; experiment: Growth inhibition of human MCF7 cells at 1 uM after 48 hrs by sulpharhodamine B assay; conditions: MCF7, 48 h, read-out: GI; method in brief: as §2

## O=c1[nH]cc(F)c(=O)[nH]1 [FLUOROURACIL]
[1]
  inhibition of growth at 20 µM: 75%
[2]
  inhibition of growth at 20 µM: 71%
[3]
  inhibition of growth at 20 µM: 63%
[4]
  inhibition of growth at 20 µM: 79%
[5]
  inhibition of growth at 20 µM: 75%
[6]
  inhibition of growth at 20 µM: 75%
[7]
  inhibition of growth at 20 µM: 85%
[8]
  inhibition of growth at 20 µM: 76%

## CO[C@@]12[C@H](COC(N)=O)C3=C(C(=O)C(C)=C(N)C3=O)N1C[C@@H]1N[C@@H]12 [MITOMYCIN]
[9]
  inhibition of growth at 1 µM: 78%
[10]
  inhibition of growth at 1 µM: 70%

## COc1cccc2c1C(=O)c1c(O)c3c(c(O)c1C2=O)C[C@@](O)(C(=O)CO)C[C@@H]3O[C@H]1C[C@H](N)[C@H](O)[C@H](C)O1 [DOXORUBICIN]
[11]
  inhibition of growth at 1 µM: 76%
[12]
  inhibition of growth at 1 µM: 85%
